Test results: ChEMBL document CHEMBL1154833, “Curcuminoid analogs with potent activity against Trypanosoma and Leishmania species” (Eur J Med Chem, 2010)
pEC50: −log10 of the molar value.

How the values were obtained:
[1] = test system: HEK293; assay: Cytotoxicity against HEK293 cells after 16 hrs by alamar blue assay; assay type: cell-based, Homo sapiens; settings: Homo sapiens, HEK293, 16 h; read-out: EC50
Procedure, shortened: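 HEK293T cells grown in DMEM-based medium with 10% newborn bovine serum at 37 °C, 5% CO2. Doubling dilutions of compound added for 16 h, then resazurin added. Fluorescence read at emission 590 nm after a further 24 h.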

[2] = test system: Trypanosoma brucei brucei; assay: Antitrypanosomal activity against diminazene-resistant Trypanosoma brucei brucei deltaTbat1-KO after 48 hrs by alamar blue assay; assay type: functional, organism-based
[3] = test system: Leishmania major; assay: Antileishmanial activity against Leishmania major Friedlin promastigotes after 48 hrs by alamar blue assay; assay type: functional, organism-based; settings: Leishmania major, Friedlin, 48 h; read-out: EC50
Procedure, shortened: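 L. major Friedlin promastigotes grown in HOMEM with 10% FBS at 25 °C. Alamar Blue fluorescence assay in 96-well plates. 3–6 independent experiments unless noted.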

[4] = test system: Trypanosoma brucei brucei; assay: Antitrypanosomal activity against multidrug-resistant Trypanosoma brucei brucei B48 after 48 hrs by alamar blue assay; assay type: functional, organism-based; settings: B48, 48 h
[5] = test system: Trypanosoma brucei brucei; assay: Antitrypanosomal activity against Trypanosoma brucei brucei GUTat 3.1; assay type: functional, organism-based
[6] = test system: Leishmania mexicana; assay: Antileishmanial activity against Leishmania mexicana MNYC/BZ/62/M379 amastigotes after 48 hrs by alamar blue assay; assay type: functional, organism-based; settings: Leishmania mexicana, MNYC/BZ/62/M379, 48 h; read-out: EC50
Procedure, shortened: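 Axenic L. mexicana MNYC/BZ/62/M379 amastigotes kept at 33 °C under CO2 in Schneider's Drosophila medium with 20% FBS and 0.3% gentamycin. Alamar Blue fluorescence read-out.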

[7] = test system: Trypanosoma evansi; assay: Antitrypanosomal activity against Trypanosoma evansi ITMAV170475 after 48 hrs by alamar blue assay; assay type: functional, organism-based; settings: ITMAV170475, 48 h
Procedure, shortened: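 Culture-adapted T. evansi ITMAV170475 seeded at 1.5 ×10⁵ trypanosomes/ml in HMI9/20% FBS. Exposed to compound for 48 h, then incubated with Alamar Blue for 24 h, all at 37 °C under CO2. Assay validated against hemocytometer cell counts. EC50 from a variable-slope sigmoid fit.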

[8] = test system: Trypanosoma brucei brucei; assay: Antitrypanosomal activity against Trypanosoma brucei brucei 427 after 48 hrs by alamar blue assay; assay type: functional, organism-based; settings: Trypanosoma brucei, 427, 48 h; read-out: EC50
[9] = test system: Trypanosoma brucei brucei; assay: Selectivity ratio of EC50 for Trypanosoma brucei brucei 427 to EC50 for Trypanosoma brucei brucei B48; assay type: functional
Procedure, shortened: (§1)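 T. b. brucei bloodstream forms (strain 427, its ΔTbAT1 clone, and the pentamidine-adapted B48 line derived from it) cultured in HMI9 with 10% FBS at 37 °C under CO2. EC50 for each line from the Alamar Blue fluorescence assay with sigmoid fitting, and the ratio taken between lines.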

[10] = test system: Trypanosoma brucei brucei; assay: Selectivity ratio of EC50 for Trypanosoma brucei brucei B48 to EC50 for Trypanosoma brucei brucei 427; assay type: functional; procedure, shortened: as §1
[11] = test system: Trypanosoma brucei brucei; assay: Selectivity ratio of EC50 for Trypanosoma brucei brucei 427 to EC50 for Trypanosoma brucei brucei deltaTbat1-KO; assay type: functional; procedure, shortened: as §1
[12] = Selectivity index, ratio of EC50 for HEK cells to EC50 for Leishmania major Friedlin promastigotes; assay type: toxicity, cell-based, HEK293; settings: human, HEK cells versus Leishmania major Friedlin promastigotes; read-out: Ratio EC50
Procedure, shortened: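 Ratio of HEK EC50 to parasite EC50. For HEK293T cells in DMEM with 10% newborn bovine serum at 37 °C and 5% CO2, doubling dilutions of compound were added for 16 h, then Alamar Blue, and fluorescence (em 590 nm) was read after another 24 h. L. major Friedlin promastigotes were grown in HOMEM with 10% FBS at 25 °C and tested by Alamar Blue. EC50 values came from sigmoid non-linear regression.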

[13] = Selectivity index, ratio of EC50 for HEK cells to EC50 for Trypanosoma brucei brucei 427; assay type: toxicity, cell-based, HEK293; settings: human, HEK cells versus Trypanosoma brucei brucei 427; read-out: Ratio EC50
[14] = Selectivity index, ratio of EC50 for HEK cells to EC50 for Trypanosoma brucei brucei B48; assay type: toxicity, cell-based, HEK293; settings: human, HEK cells versus Trypanosoma brucei brucei B48; read-out: Ratio EC50

`COc1cc(/C=C/C(=O)CC(=O)/C=C/c2ccc(O)c(OC)c2)ccc1O` [CURCUMIN] gave a pEC50 [1] of 4.43, a pEC50 [2] of 5.33 and a pEC50 [3] of 4.48. The pEC50 [4] was 5.54, the pEC50 [5] was 5.32 and the pEC50 [6] was 4.80. The pEC50 [7] was 5.70 and the pEC50 [8] was 5.60.

Work on `COc1ccc(CC/C=C/C(=O)CCc2ccc(OC)c(OC)c2)cc1OC` yielded a pEC50 [1] of 4.59, a pEC50 [2] of 5.80 and a pEC50 [3] of 4.92. The “Ratio EC50” value [9] was 83, the pEC50 [4] was 7.64 and the pEC50 [6] was 4.55. It also gave a pEC50 [8] of 5.72.

For `C=CCOc1ccc(/C=C/C(=O)CC(=O)/C=C/c2ccc(O)c(OC)c2)cc1OC`, the pEC50 [1] was 3.57, the pEC50 [2] was 5.66 and the pEC50 [3] was 5.24. The pEC50 [4] was 4.92, the “Ratio EC50” value [10] was 5 and the pEC50 [6] was 4.92. It also gave a pEC50 [7] of 5.80 and a pEC50 [8] of 5.62.

For `O=C(/C=C/c1ccc(O)cc1)CC(=O)/C=C/c1ccc(O)c(O)c1`, the pEC50 [1] was 4.52, the “Ratio EC50” value [11] was 2.7 and the pEC50 [2] was 5.74. It also gave a pEC50 [3] of 4.66, a pEC50 [4] of 6.00 and a pEC50 [6] of 4.68. It also gave a pEC50 [8] of 6.19.

`COc1cc(/C=C/C(=O)CC(=O)/C=C/c2ccc(O)c(O)c2)ccc1O` showed a pEC50 [1] of 4.44, a pEC50 [2] of 5.96 and a pEC50 [3] of 5.37. For the same compound, the pEC50 [4] was 5.57, the “Ratio EC50” value [10] was 3.1 and the pEC50 [6] was 5.49. It also gave a pEC50 [7] of 5.96 and a pEC50 [8] of 6.06.

With `COc1ccc(/C=C/C(=O)CC(=O)/C=C/c2ccc(OC)c(OC)c2)cc1OC` [TETRAMETHOXYCURCUMIN] the selectivity ratio [12] was 70, the pEC50 [1] was 3.70 and the pEC50 [2] was 6.21. It also gave a pEC50 [3] of 5.55, a pEC50 [4] of 6.11 and a pEC50 [6] of 5.00. For the same compound, the pEC50 [8] was 6.35.

`COc1cc(/C=C/C(=O)CC(=O)/C=C/c2ccc(OCC=C(C)C)c(OC)c2)ccc1OCC=C(C)C` showed a selectivity ratio [13] greater than 1000, a pEC50 [1] of less than 3.00 and a pEC50 [2] of 5.80. The pEC50 [3] was less than 4.00, the pEC50 [4] was 5.89 and the pEC50 [6] was 4.57. For the same compound, the pEC50 [8] was 5.92.

With `CC(=O)NCC(=O)O.N=C(N)c1ccc(/N=N/Nc2ccc(C(=N)N)cc2)cc1` [DIMINAZEN ACETURATE] the “Ratio EC50” value [11] was 20.

In the case of `COc1cc(CC/C=C/C(O)CCc2ccc(O)c(OC)c2)ccc1O` (configuration not stated), the selectivity ratio [13] was 3, the pEC50 [1] was 3.89 and the pEC50 [2] was 4.38. It also gave a pEC50 [3] of 4.30, a pEC50 [4] of 5.20 and a pEC50 [6] of 4.19. For the same compound, the pEC50 [8] was 4.40.

Work on `C=CCOc1ccc(/C=C/C(=O)CC(=O)/C=C/c2ccc(OCC=C)c(OC)c2)cc1OC` yielded a pEC50 [1] of less than 3.30, a pEC50 [2] of 5.72 and a pEC50 [3] of 4.60. For the same compound, the pEC50 [4] was 5.24, the “Ratio EC50” value [10] was 3.6 and the pEC50 [6] was less than 4.00. For the same compound, the pEC50 [7] was 5.25 and the pEC50 [8] was 5.80.

In the case of `COc1cc(CC/C=C/C(=O)CCc2ccc(O)c(OC)c2)ccc1O`, the selectivity ratio [13] was 453, the pEC50 [1] was 4.62 and the pEC50 [2] was 7.09. For the same compound, the pEC50 [3] was 5.05, the pEC50 [4] was 7.64 and the selectivity ratio [14] was greater than 1000. For the same compound, the pEC50 [6] was 4.77, the pEC50 [7] was 6.77 and the pEC50 [8] was 7.28.
